# Screening data: PubChem BioAssay, several laboratories
# Many of the other results were omitted from the sample, so hits are more common in it than they were.
# CHOP inh – inhibitors of CHOP promoter induction, primary screen, cell-based, unfolded protein response, luciferase reporter | CHO-K1 CHOP-promoter luciferase, tunicamycin-induced, 15-18 h | inhibition, % at 10 µM | 220,000 compounds, 3.8% hits | AID 2732, 2010;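 active = compounds that reduced the stress-induced luciferase reporter signal by more than about 70% of percent inhibition, limit read from the data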
# UPR CHOP act – activators of apoptotic CHOP UPR arm, primary screen, cell-based, CHO-CHOP luciferase reporter, luminescence, uHTS. UPR activation; percent of tunicamycin response over DMSO baseline. activation, % at 10 µM. 330,000 compounds, 0.34% hits;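 active = at 10 µM dose, activation of 40% or more, normalized to positive control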
#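 measured by = luciferase luminescence | assay system = CHO-CHOP cells, stable luciferase reporter of PERK-eIF2a-CHOP signalling | amount = 500 reporter cells seeded per well | timing = 6 h compound exposure at 37 °C after overnight seeding | controls = positive tunicamycin 10 µg/mL, negative DMSO alone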
# V-ATPase pHluor – regulators of yeast V-ATPase proton pumping, primary screen, pHLuorin cytosolic pH fluorescence. S. cerevisiae. response, % at 10 µM. 350,000 compounds, 0.37% hits. AID 504577, 2011; in the data active = response mostly above about 7.3%, no sharp cut-off; inactive = mostly below about 5.4%; note: actives read high
# UPR XBP1 act – activators of adaptive XBP1 UPR arm, primary screen, cell-based, CHO-XBP1 luciferase reporter, luminescence, uHTS; activation, % at 20 µM; 330,000 compounds, 0.33% hits; IRE1-XBP1 UPR activation; percent of tunicamycin response, DMSO as zero; AID 463104, 2010;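 active = versus positive control, 20 µM dose yields 30% or more activation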
#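 Material: CHO-XBP1 cells stably carrying IRE1-XBP1-driven luciferase reporter | Medium: F12 with 10% serum | Compound dosing: 20 µM single concentration, DMSO 1% | Incubation: Overnight seeding at 37 °C, 6 h compound treatment at 37 °C | Detection: Steady-Glo luminescence read | Read-out basis: % activation of reporter signal versus tunicamycin and DMSO controls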
# TbMetRS inhib – T. brucei MetRS inhibitors, primary screen, biochemical, luminescence; purified T. brucei MetRS, ATP depletion, Kinase-Glo luminescence; inhibition, % at 11.9 µM; 360,000 compounds, 0.4% hits; AID 624268, 2012;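 active = inhibition above a per-plate cutoff of the control wells' mean inhibition plus 3 SD, cut at about 5.5% in these data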
#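 Measured by: Kinase-Glo luciferase luminescence reporting remaining unconsumed ATP. Material: purified T. brucei MetRS enzyme. Doses: 11.9 µM compound single dose, 0.9% DMSO. Medium: HEPES buffer containing pyrophosphatase, BSA, spermine, DTT. Times: 15 min preincubation, 2 h reaction, all 25 °C. Reagent: methionine, ATP and bulk E. coli tRNA.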
# Numbers stand for hits; - = inactive; . = no result shown.
SMILES,CHOP inh,UPR CHOP act,V-ATPase pHluor,UPR XBP1 act,TbMetRS inhib
Cc1cccc(C)c1NC(=O)C(CCc1ccccc1)N1CCC(c2ccccc2)CC1 (stereo not drawn),.,.,.,.,-
COc1ccc(/C=C2\N=C(SC)SC2=O)cc1OC,79,-,-,-,-
CC(=O)c1cn(CC(=O)Nc2ccc(C)cc2C)c2ccccc12,-,-,-,-,-
CCn1c(=O)c(C(=O)NNC(=O)c2ccccc2)c(O)c2ccccc21,.,-,-,-,-
CCn1cc(C(=O)O)c(=O)c2cc(F)c(N/N=C/c3ccccc3[N+](=O)[O-])cc21,77.8,-,-,-,-
O=[N+]([O-])c1cccc(-c2nc(NCc3ccccc3)c3ccccc3n2)c1,-,-,-,-,-
O=C(Nc1sc2c(c1C(=O)NC1CC1)CCCCCC2)c1ccco1,96,-,-,-,-
[O-][n+]1onc2c1CCc1c-2nn(-c2ccccc2Cl)[n+]1[O-],96.0,-,-,-,-
O=C(CN1CCNC(=O)C1)NCCc1ccc(Cl)cc1Cl,-,-,-,-,-
CC(NC(=O)Cn1ncc(Cl)c(Cl)c1=O)C12CC3CC(CC(C3)C1)C2 (stereo not drawn),109,.,-,.,-
COc1cc(-c2noc(C)c2C#Cc2ccccn2)cc(OC)c1OC,.,-,-,-,-
O=S(=O)(NCc1ccccc1)NCc1ccccc1,72.5,-,-,-,-
COc1cc2c(cc1NC(=O)c1cc(-c3cccnc3)nc3ccc(C)cc13)oc1ccccc12,86,-,-,-,-
Cc1cccc(N2CCN(CC(=O)Nc3ccc(-n4cnnn4)cc3)CC2)c1C,94,-,-,-,-
CC(C)(C)OC(=O)N1CCC[C@H]1C(=O)N1CCC[C@H]1C(=O)NCc1ccncc1,.,.,.,.,-
CCn1cnc2c1c(=O)n(CC(=O)OC)c(=O)n2Cc1ccccc1,.,-,-,-,-
O=C(CSc1nnc2ccc(-c3ccc(F)cc3)nn12)N1CCCC1,-,-,19.7,-,-
CCC1CCCCN1c1cc(C)nc2cc(-c3cccc(C)c3)nn12 (stereo not drawn),87,-,-,-,-
Cc1cccc(N2CCN(C(=O)Cn3cccc3C(=O)c3ccccc3)CC2)c1C,71.0,-,-,-,-
COc1cc2c(cc1NC(=O)c1cc(-c3ccncc3)nc3ccccc13)oc1ccccc12,85,-,-,-,-
O=C1C(=C(I)I)c2ccccc2-c2ccccc21,.,.,-,.,-
COc1ccc(/C=C/C(=O)NC(=S)Nc2ccccc2C(=O)NC2CCCCC2)cc1,90,-,-,-,-
CCOc1cc(CNCCO)cc(Br)c1OCc1ccc(Cl)cc1,75.5,-,-,-,-
O=S(=O)(NCCOCC(F)(F)C(F)F)c1ccc2oc3ccccc3c2c1,85,-,-,-,-
COc1nc2c(c(-c3cc(Br)cs3)c1C#N)Cc1ccccc1-2,-,-,-,-,-
SMILES,CHOP inh,UPR CHOP act,V-ATPase pHluor,UPR XBP1 act,TbMetRS inhib
COc1cc(C=Cc2nnc3c4ccccc4cnn23)cc(OC)c1OC,.,.,-,.,-
CCOC(=O)c1c(C2COc3ccccc3O2)csc1NC(=O)c1ccccc1 (stereo not drawn),-,-,-,-,-
CCn1c(SCC(=O)Nc2sc3c(c2C#N)CCC(C(C)(C)C)C3)nnc1-c1ccco1 (stereo not drawn),78,-,-,-,-
COc1ccc(-n2cc(-c3ccccc3)c3c(N4CCOCC4)ncnc32)cc1,81.2,-,-,-,-
CC(C)(C)c1ccc(NC(=O)COC(=O)C2(C)CC2(Cl)Cl)cc1 (stereo not drawn),70.2,-,-,-,-
CCCCN=Cc1c(C)[nH]n(-c2ccccc2)c1=S,-,-,-,-,-
